# The source made the active and inactive calls. The calls are words filed in the database; no cut-off is given here.
# Columns and labels:
# [1] = test system: A-431; assay: Cytotoxicity against human A431 cells after 72 hrs by trypan blue assay; format: functional, cell-based; details: A-431, 72 h
# Outline: (§1)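 A-431, HeLa and HL-60 cells at 4×10^4 per well, incubated 24 h. HeLa and A-431 then received fresh medium. Graded compound concentrations were added for a further 72 h at 37 °C, 5% CO2. Viability was counted by Trypan blue exclusion. IC50 is the concentration giving 50% reduction in cell number versus control: ≥3 independent experiments, triplicate samples, mean ± SD.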
# [2] = test system: yA7; assay: Cytotoxicity against mouse yA7 cells after 24 to 96 hrs by MTS assay; format: functional, cell-based
# Outline: (§2)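 Mouse transgenic lines plated at 10^3 cells/well and left 24 h to attach. Drugs diluted in medium were added for 24 or 96 h. CellTiter 96 AQueous One (MTS) reagent was then added for 1 h at 37 °C, with absorbance read at 490 nm. Each condition was run in quintuplicate, and cytotoxicity was expressed as percent of controls.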
# [3] = test system: A2B1; assay: Cytotoxicity against mouse A2B1 cells after 24 to 96 hrs by MTS assay; format: functional, cell-based; outline: as §2
# [4] = test system: HL-60; assay: Cytotoxicity against human HL60 cells after 72 hrs by trypan blue assay; format: functional, cell-based; details: HL-60, 72 h; outline: as §1
# [5] = test system: HeLa; assay: Cytotoxicity against human HeLa cells after 72 hrs by trypan blue assay; format: functional, cell-based; outline: as §1
# [6] = species on record: Mus musculus; assay: Cytotoxicity against mouse betaD5 cells after 24 to 96 hrs by MTS assay; format: functional, cell-based; outline: as §2
# [7] = test system: yA3; assay: Cytotoxicity against mouse yA3 cells after 24 to 96 hrs by MTS assay; format: functional, cell-based; outline: as §2
# [8] = test system: yB8; assay: Cytotoxicity against mouse yB8 cells after 24 to 96 hrs by MTS assay; format: functional, cell-based; outline: as §2
# [9] = test system: B3; assay: Cytotoxicity against mouse B3 cells after 24 to 96 hrs by MTS assay; format: functional, cell-based; outline: as §2
# [10] = test system: yD12; assay: Cytotoxicity against mouse yD12 cells after 24 to 96 hrs by MTS assay; format: functional, cell-based; outline: as §2
# [11] = test system: A2C12; assay: Cytotoxicity against mouse A2C12 cells after 24 to 96 hrs by MTS assay; format: functional, cell-based; outline: as §2
# [12] = molecular target: DNA topoisomerase 2-alpha (Homo sapiens) (UniProt P11388); assay: Inhibition of human recombinant topoisomerase 2alpha-mediated relaxation of supercoiled pBR322 at up to 100 uM after 60 mins using ethidium bromide staining by agarose gel electrophoresis
# Sequence of DNA topoisomerase 2-alpha (Homo sapiens) (P11388 whole entry): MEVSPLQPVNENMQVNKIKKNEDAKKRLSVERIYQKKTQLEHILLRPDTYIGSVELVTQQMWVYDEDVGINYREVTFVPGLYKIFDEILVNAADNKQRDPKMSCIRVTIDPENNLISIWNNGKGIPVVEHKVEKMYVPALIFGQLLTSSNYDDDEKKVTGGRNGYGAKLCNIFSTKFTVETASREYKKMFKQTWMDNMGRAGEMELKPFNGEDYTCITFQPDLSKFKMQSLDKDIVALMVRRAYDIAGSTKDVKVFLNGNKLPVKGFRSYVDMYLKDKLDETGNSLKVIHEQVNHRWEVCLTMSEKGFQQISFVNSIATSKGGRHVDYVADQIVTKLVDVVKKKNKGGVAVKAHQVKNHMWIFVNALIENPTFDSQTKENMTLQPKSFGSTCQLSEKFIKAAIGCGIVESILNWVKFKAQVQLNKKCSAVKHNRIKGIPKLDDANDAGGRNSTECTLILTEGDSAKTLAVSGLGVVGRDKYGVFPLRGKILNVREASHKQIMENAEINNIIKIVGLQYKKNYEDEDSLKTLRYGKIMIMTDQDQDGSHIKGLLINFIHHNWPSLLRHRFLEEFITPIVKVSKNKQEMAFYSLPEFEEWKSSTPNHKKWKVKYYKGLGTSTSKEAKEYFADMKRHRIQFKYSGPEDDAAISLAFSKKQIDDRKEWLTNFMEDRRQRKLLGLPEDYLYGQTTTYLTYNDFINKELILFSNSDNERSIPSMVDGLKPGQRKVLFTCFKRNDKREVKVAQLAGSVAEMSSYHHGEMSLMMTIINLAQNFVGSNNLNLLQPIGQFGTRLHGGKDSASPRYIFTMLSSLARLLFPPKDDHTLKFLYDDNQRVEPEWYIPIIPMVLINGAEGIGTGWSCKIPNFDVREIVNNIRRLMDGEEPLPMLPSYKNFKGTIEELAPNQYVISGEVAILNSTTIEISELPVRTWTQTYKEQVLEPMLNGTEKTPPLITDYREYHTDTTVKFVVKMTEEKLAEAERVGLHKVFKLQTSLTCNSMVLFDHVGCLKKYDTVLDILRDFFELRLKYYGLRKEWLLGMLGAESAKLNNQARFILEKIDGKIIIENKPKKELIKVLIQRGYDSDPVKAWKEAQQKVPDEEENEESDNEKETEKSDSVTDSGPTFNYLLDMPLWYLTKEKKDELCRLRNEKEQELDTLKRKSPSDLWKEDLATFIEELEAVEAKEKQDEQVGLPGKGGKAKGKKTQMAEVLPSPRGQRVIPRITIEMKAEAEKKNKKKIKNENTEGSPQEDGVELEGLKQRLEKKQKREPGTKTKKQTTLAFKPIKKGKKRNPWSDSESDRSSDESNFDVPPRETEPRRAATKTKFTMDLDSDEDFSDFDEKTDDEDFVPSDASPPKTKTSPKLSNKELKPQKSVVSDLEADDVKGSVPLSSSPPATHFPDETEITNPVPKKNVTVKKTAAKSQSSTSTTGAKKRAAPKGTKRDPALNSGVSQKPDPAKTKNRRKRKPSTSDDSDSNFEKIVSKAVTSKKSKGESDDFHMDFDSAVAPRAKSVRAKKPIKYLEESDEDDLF
# Outline: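 Supercoiled pBR322 (0.25 µg) with 1 U human recombinant topoisomerase IIα and test compound, 60 min at 37 °C in 20 µl reaction buffer. Stopped with SDS/bromophenol blue/glycerol plus 50 µg/mL proteinase K, 30 min at 37 °C. Separated on 1% agarose at room temperature, ethidium bromide stained (1 µg/mL, TAE), UV-visualized.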
# [13] = test system: Craf/Cmyc; assay: Cytotoxicity against mouse Craf/Cmyc cells after 24 to 96 hrs by MTS assay; format: functional, cell-based; outline: as §2
# [14] = test system: HUVEC; assay: Antiangiogenic activity in HUVEC cocultured with human PaSMC assessed as inhibition of capillary-like network formation up to 200 nM after 72 hrs; format: functional, cell-based
# Outline: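 Primary HUVEC (passage 5, retrovirally labelled with RFP) and pulmonary artery vSMC (passage 5) co-seeded at 5×10^4 PaSMC plus 10×10^3 HUVEC per well in EGM-2, briefly spun at 200 g, attached 3 h. Compounds were then added at final 2–200 nM, two replicates per concentration. Networks formed over 72 h at 37 °C, 5% CO2, followed by automated imaging and image analysis of tube formation.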
# [15] = test system: Nucleic Acid; assay: Binding affinity to salmon testes DNA by linear flow dichroism analysis; format: nucleic-acid assay; details: Salmonidae
# Outline: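 Salmon testes DNA (1.9 × 10^-3 M) in ETN buffer (10 mM Tris, 10 mM NaCl, 1 mM EDTA, pH 7). Linear dichroism spectra were recorded at 25 °C over a range of [drug]/[DNA] ratios on a spectropolarimeter converted for LD.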
# [16] = species on record: Bos taurus; assay: Inhibition of calf thymus topoisomerase 1-mediated relaxation of supercoiled pBR322 at 100 uM after 60 mins using ethidium bromide staining by agarose gel electrophoresis
# Outline: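 Supercoiled pBR322 (0.25 µg) with 2 U calf thymus topoisomerase I and test compound, 60 min at 37 °C in 20 µl reaction buffer. Stopped with SDS/bromophenol blue/glycerol plus 50 µg/mL proteinase K, 30 min at 37 °C. Run on 1% agarose at room temperature, stained with ethidium bromide 1 µg/mL in TAE, imaged under UV.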
# [17] = species on record: Mus musculus; assay: Cytotoxicity against mouse betaD10 cells after 24 to 96 hrs by MTS assay; format: functional, cell-based; outline: as §2
# [18] = species on record: Mus musculus; assay: Induction apoptosis in mouse betaD5 cells assessed as ROS production at 10 uM/L using DCFH-DA by flow cytometry relative to control; format: functional, cell-based
# Outline: (§3)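 Transgenic mouse cells exposed to compound at 10 µmol/L. ROS generation was measured by flow cytometry using the probe DCFH-DA.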
# [19] = test system: B3; assay: Induction apoptosis in mouse B3 cells assessed as relative caspase activity at 10 uM/L after 2 hrs by rhodamine 110 fluorescence assay; format: functional, cell-based
# Outline: (§4)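 Cells were pretreated with compound (10 µmol/L) for 2 h. The cell-permeable caspase substrate (Asp)2-rhodamine 110 (10 µmol/L) was then added for 2 h more. Caspase cleavage releases fluorescent rhodamine 110, and the read-out was mean fluorescence.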
# [20] = test system: B3; assay: Induction apoptosis in mouse B3 cells assessed as ROS production at 10 uM/L using DCFH-DA by flow cytometry relative to control; format: functional, cell-based; outline: as §3
# [21] = test system: Craf/Cmyc; assay: Induction apoptosis in mouse Craf/Cmyc cells assessed as relative caspase activity at 10 uM/L after 2 hrs by rhodamine 110 fluorescence assay; format: functional; outline: as §4
# [22] = test system: yD12; assay: Induction apoptosis in mouse yD12 cells assessed as ROS production at 10 uM/L using DCFH-DA by flow cytometry relative to control; format: functional, cell-based; outline: as §3
# [23] = test system: yA3; assay: Induction apoptosis in mouse yA3 cells assessed as ROS production at 10 uM/L using DCFH-DA by flow cytometry relative to control; format: functional, cell-based; outline: as §3
# [24] = test system: A2C12; assay: Induction apoptosis in mouse A2C12 cells assessed as ROS production at 10 uM/L using DCFH-DA by flow cytometry relative to control; format: functional, cell-based; outline: as §3
# [25] = test system: A2C12; assay: Induction apoptosis in mouse A2C12 cells assessed as relative caspase activity at 10 uM/L after 2 hrs by rhodamine 110 fluorescence assay; format: functional, cell-based; outline: as §4
# [26] = test system: yB8; assay: Induction apoptosis in mouse yB8 cells assessed as relative caspase activity at 10 uM/L after 2 hrs by rhodamine 110 fluorescence assay; format: functional, cell-based; outline: as §4
# [27] = test system: yD1; assay: Induction apoptosis in mouse yD1 cells assessed as ROS production at 10 uM/L using DCFH-DA by flow cytometry relative to control; format: functional, cell-based; outline: as §3
# [28] = species on record: Mus musculus; assay: Induction apoptosis in mouse betaD10 cells assessed as relative caspase activity at 10 uM/L after 2 hrs by rhodamine 110 fluorescence assay; format: functional, cell-based; outline: as §4
# [29] = test system: yA7; assay: Induction apoptosis in mouse yA7 cells assessed as ROS production at 10 uM/L using DCFH-DA by flow cytometry relative to control; format: functional, cell-based; outline: as §3
# [30] = test system: A2B1; assay: Induction apoptosis in mouse A2B1 cells assessed as relative caspase activity at 10 uM/L after 2 hrs by rhodamine 110 fluorescence assay; format: functional, cell-based; outline: as §4
# [31] = test system: yA3; assay: Induction apoptosis in mouse yA3 cells assessed as relative caspase activity at 10 uM/L after 2 hrs by rhodamine 110 fluorescence assay; format: functional, cell-based; outline: as §4
# [32] = species on record: Mus musculus; assay: Induction apoptosis in mouse betaD10 cells assessed as ROS production at 10 uM/L using DCFH-DA by flow cytometry relative to control; format: functional, cell-based; outline: as §3
# [33] = test system: yB8; assay: Induction apoptosis in mouse yB8 cells assessed as ROS production at 10 uM/L using DCFH-DA by flow cytometry relative to control; format: functional, cell-based; outline: as §3
# [34] = test system: A2B1; assay: Induction apoptosis in mouse A2B1 cells assessed as ROS production at 10 uM/L using DCFH-DA by flow cytometry relative to control; format: functional, cell-based; outline: as §3
# [35] = test system: yD12; assay: Induction apoptosis in mouse yD12 cells assessed as relative caspase activity at 10 uM/L after 2 hrs by rhodamine 110 fluorescence assay; format: functional, cell-based; outline: as §4
# [36] = test system: Craf/Cmyc; assay: Induction apoptosis in mouse Craf/Cmyc cells assessed as ROS production at 10 uM/L using DCFH-DA by flow cytometry relative to control; format: functional, cell-based; outline: as §3
# [37] = species on record: Mus musculus; assay: Induction apoptosis in mouse betaD5 cells assessed as relative caspase activity at 10 uM/L after 2 hrs by rhodamine 110 fluorescence assay; format: functional, cell-based; outline: as §4
# [38] = test system: yD1; assay: Induction apoptosis in mouse yD1 cells assessed as relative caspase activity at 10 uM/L after 2 hrs by rhodamine 110 fluorescence assay; format: functional, cell-based; outline: as §4
# [39] = test system: yA7; assay: Induction apoptosis in mouse yA7 cells assessed as relative caspase activity at 10 uM/L after 2 hrs by rhodamine 110 fluorescence assay; format: functional, cell-based; outline: as §4
compound,measurement,setting,value
CC[C@@]1(OC(=O)NCCN2C(=O)CCCSSCCCC2=O)C(=O)OCc2c1cc1n(c2=O)Cc2cc3ccccc3nc2-1,IC50,[1],1210 nM
same,Activity,[2],Active
same,Activity,[3],Active
same,IC50,[4],1550 nM
same,IC50,[5],570 nM
same,Activity,[6],Active
same,Activity,[7],Active
same,Activity,[8],Active
same,Activity,[9],Active
same,Activity,[10],Active
same,Activity,[11],Active
same,Activity,[12],inactive
same,Activity,[13],Active
same,Activity,[14],inactive
same,Activity,[15],inactive
same,Activity,[16],inactive
same,Activity,[17],Active
CC[C@@]1(OC(=O)NCCN2C(=O)CCCCCCCCC2=O)C(=O)OCc2c1cc1n(c2=O)Cc2cc3ccccc3nc2-1,Activity,[18],inactive
same,Activity,[19],inactive
same,IC50,[1],1880 nM
same,Activity,[2],Active
same,Activity,[3],Active
same,IC50,[4],12200 nM
same,Activity,[20],inactive
same,IC50,[5],8300 nM
same,Activity,[21],inactive
same,Activity,[22],inactive
same,Activity,[6],Active
same,Activity,[23],inactive
same,Activity,[24],inactive
same,Activity,[25],inactive
same,Activity,[26],inactive
same,Activity,[7],Active
same,Activity,[27],inactive
same,Activity,[28],inactive
same,Activity,[8],Active
same,Activity,[29],inactive
same,Activity,[30],inactive
same,Activity,[9],Active
same,Activity,[10],Active
same,Activity,[31],inactive
same,Activity,[11],Active
same,Activity,[32],inactive
same,Activity,[12],inactive
same,Activity,[33],inactive
same,Activity,[34],inactive
same,Activity,[35],inactive
same,Activity,[13],Active
same,Activity,[36],inactive
same,Activity,[37],inactive
same,Activity,[15],inactive
same,Activity,[16],inactive
same,Activity,[38],inactive
same,Activity,[17],Active
same,Activity,[39],inactive
CC[C@@]1(OC(=O)NCCNC(=O)CSSCC(=O)NCCNC(=O)O[C@]2(CC)C(=O)OCc3c2cc2n(c3=O)Cc3cc4ccccc4nc3-2)C(=O)OCc2c1cc1n(c2=O)Cc2cc3ccccc3nc2-1,Activity,[12],inactive
same,Activity,[15],inactive
